T cruzi inh = inhibitors of intracellular T. cruzi growth, primary screen, luminescence, NIH3T3 host cells; T. cruzi beta-gal in NIH3T3, 90 h; inhibition, % (test concentration not listed); 300,000 compounds, 1.4% hits; AID 1885, 2009;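 active means mean inhibition across valid replicates above about 55%, limit read from the data; inconclusive means mean below that limit but half or more replicates reach it; inactive means mean below it, under half of replicates reach it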;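 further: signal also drops with host cell toxicity which is not excluded here; 0% = plate median of DMSO wells and 100% = zero luminescence signal; higher percent means less beta-gal luminescence so fewer parasites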
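Test system: β-gal T. cruzi (Tulahuen C4) inside NIH/3T3 cells / Quantity: 5,000 cells/well / Measured by: luminescence from GalScreen with 0.05% NP40, read after 60 min / Medium: DMEM plus 2% FBS / Measure: parasite load inhibition, % / Reagent: Tulahuen C4 trypomastigotes, 5000/well / Schedule: co-culture of at least 90 h after 3 h attachment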
AI-2 QS mod = Vibrio harveyi AI-2 quorum sensing modulators, primary screen, JMH597 strain, luminescence/OD600 ratio; Vibrio harveyi JMH597 AI-2 luminescence/OD600 ratio, 9 h; stronger effect = lower value; strain lacks LuxN and CqsS sensors; 0 = neutral-control median; activity change, % at 7.5 µM; 300,000 compounds, 0.4% hits; in the data active means activity change below about -75%, passing the limit was not always enough; inconclusive means no clear call, values can overlap the other calls;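 further: luminescence divided by OD600 gain over 9 h not by final OD600 alone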
V-ATPase pH = regulators of yeast V-ATPase proton pumping, primary screen, pHLuorin cytosolic pH fluorescence. S. cerevisiae. response, % at 10 µM. 350,000 compounds, 0.37% hits. AID 504577, 2011; in the data active means response mostly above about 7.3%, no sharp cut-off; inactive means mostly below about 5.4%; further: actives read high
HIF act = HIF pathway transcriptional activators, primary screen, cell-based, U2OS HRE-luciferase, luminescence. U2OS HRE-luciferase reporter; normalized: DMSO 0%, desferrioxamine 100%. activation, % at 7.5 µM (by protocol). 300,000 compounds, 0.32% hits. AID 1910, 2009;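 active means mean activation of at least 10% of the iron chelator positive control signal, with at least half of replicates also reaching 10%; inconclusive means mean and replicate majority disagree about reaching 10%; inactive means mean and most replicates under 10%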
NRP1-CendR mod = modulators of CendR peptide binding to NRP-1, primary screen, biochemical, fluorescence polarization, uHTS. FAM-RPARPAR peptide binding to NRP-1. inhibition, % at 25 µM. 360,000 compounds, 0.85% hits. AID 602438, 2012;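 active means inhibition or corrected inhibition above about 18%, plus a signal ratio from 0.5 to 1.5, limit read from the data, passing the limit was not always enough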
Target sequence (O14786 whole entry, looked up): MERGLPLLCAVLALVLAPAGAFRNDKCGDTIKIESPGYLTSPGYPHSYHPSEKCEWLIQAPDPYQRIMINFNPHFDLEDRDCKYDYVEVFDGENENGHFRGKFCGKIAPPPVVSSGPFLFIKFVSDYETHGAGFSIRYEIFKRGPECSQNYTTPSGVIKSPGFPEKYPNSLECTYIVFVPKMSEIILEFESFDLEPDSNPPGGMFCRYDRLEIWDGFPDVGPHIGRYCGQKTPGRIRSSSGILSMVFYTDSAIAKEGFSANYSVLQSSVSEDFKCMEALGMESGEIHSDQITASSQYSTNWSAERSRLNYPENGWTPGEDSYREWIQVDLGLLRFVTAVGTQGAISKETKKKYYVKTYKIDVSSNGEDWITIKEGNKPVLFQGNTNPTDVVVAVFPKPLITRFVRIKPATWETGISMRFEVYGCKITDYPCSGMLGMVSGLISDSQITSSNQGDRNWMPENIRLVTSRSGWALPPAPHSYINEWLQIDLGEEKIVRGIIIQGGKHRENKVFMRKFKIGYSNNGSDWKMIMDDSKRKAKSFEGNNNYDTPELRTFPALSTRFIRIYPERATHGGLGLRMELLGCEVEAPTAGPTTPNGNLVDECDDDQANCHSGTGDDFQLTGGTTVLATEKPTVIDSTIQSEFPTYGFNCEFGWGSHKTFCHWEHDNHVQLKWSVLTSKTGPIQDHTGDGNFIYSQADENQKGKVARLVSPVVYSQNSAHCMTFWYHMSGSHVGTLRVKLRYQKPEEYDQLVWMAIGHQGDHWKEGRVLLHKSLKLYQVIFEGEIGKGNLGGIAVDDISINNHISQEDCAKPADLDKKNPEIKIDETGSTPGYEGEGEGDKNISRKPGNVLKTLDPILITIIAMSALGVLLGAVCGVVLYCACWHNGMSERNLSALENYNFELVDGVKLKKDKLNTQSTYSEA
Yeast superoxide = reduction of superoxide in aged yeast, primary screen, HTS | S. cerevisiae aged cells, superoxide DHE fluorescence; stronger effect = lower value | superoxide response (% of plate mean), % at 10 µM | 330,000 compounds, 0.18% hits | AID 2690, 2010;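 active means superoxide response under a set limit, about three screen SD below normal, cut at about 65% in these data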;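 further: yeast aged for seven days with compound at 30 °C before DHE staining; 100% = average MFI of all compound-treated wells on the plate with controls excluded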
Active calls of the source: *; ? = inconclusive; / = no result shown; ! = not confirmed by another sample. An excerpt weighted towards active compounds, which were near 3% of everything screened.

SMILES	T cruzi inh	AI-2 QS mod	V-ATPase pH	HIF act	NRP1-CendR mod	Yeast superoxide
NC(=O)C1=C[C@H](c2ccc(C(F)(F)F)cc2)C[C@H](OCCCCO)O1	-28.2	12.9	-2.5	0.0	10.9	101.0
O=c1[nH]c(=S)[nH]c2c1C(C1CCCCC1)OC(C1CCCCC1)C2 (centres undefined)	/	/	/	/	-21.4	/
COc1ccc(CC(=O)N2CCN(C(=O)Cc3ccc(OC)cc3)CC2)cc1	3.8	9.0	3.2	364.6*	-4.8	98.3
Cc1ccc(S(=O)(=O)/N=C2\CN(C)C(=O)N2C)cc1	-9.5	20.8	-4.0	0.0	6.5	114.7
Cc1cc(C)c2cc(C#N)c(SCC(=O)Nc3ccc4c(c3)OCO4)nc2c1	1.4	11.0	0.1	-1.0	-14.0	98.0
CCOc1ccc(CN2CCN(Cc3cnc(-c4ccccc4)s3)CC2CCO)cc1 (centres undefined)	56.1*	1.8	4.7	-0.3	8.6	98.1
CCN(CC)CCCn1c(C)cc2c(c1=O)C(c1cccc(Cl)c1)C(C#N)=C(N)O2 (centres undefined)	/	/	36.0*	/	15.7	/
O=C(c1ccccc1F)N1CCN(Cc2ccccc2F)CC1	/	10.0	-0.9	-0.3	29.1*	103.5
CCc1ccc(CCC(=O)Nc2ccc(OC)cc2)o1	1.8	-69.0	-0.1	-40.5	3.4	109.6
O=C(NC12CC3CC(CC(C3)C1)C2)c1cc(F)c(F)cc1Cl	-4.4	17.2	1.9	2.6	15.5	88.6
COc1ccccc1-n1c(SCC(=O)N2CCOCC2)nc(O)c(Cc2ccccc2)c1=O	-13.5	14.6	0.9	-0.1	-7.7	117.3
Cc1cc(N2CCN(C)CC2)nc2ccc(NC(=S)NCCN3CCc4ccccc4C3)cc12	56.1*	9.7	-1.9	-16.7	2.7	87.7
Cc1ccnc(NC(c2ccccc2)c2ccc3cccnc3c2O)c1 (centres undefined)	/	/	0.0	/	33.0*	/
CCN(CC)CCNC(=S)Nc1ccc2nc(N3CCN(CC)CC3)cc(C)c2c1	40.6	14.8	0.8	0.9	11.9	89.8
Cc1ccc(NC(=S)N=Nc2c(O)[nH]c3ccccc23)cc1	68.0*	38.3	6.2	2.3	5.9	107.7
CCC(C)n1c(=S)[nH]c2ccccc2c1=O (centres undefined)	-17.4	-9.3	0.5	-0.1	28.3*	107.8
O=C(Nc1ccc2nsnc2c1)N1CCCCC1	-0.6	9.5	1.8	-2.1	8.0	96.0
COc1cccc(/C=N/NC(N)=S)c1OCc1ccccc1Cl	59.3*	10.5	4.5	-0.3	4.8	79.6
Cc1c(NC(=S)Nc2ccccc2C(F)(F)F)cccc1[N+](=O)[O-]	3.2	1.5	-3.3	-2.6	9.5	94.1
O=C(NNC(=O)c1csc(-c2ccccc2)n1)c1ccccc1	/	/	/	/	10.3	/
CCCOc1ccc(C(=O)CCC(=O)Nc2ccc(N3CCN(C)CC3)cc2)cc1	/	/	-4.4	/	-14.6	96.2
CC1(C)CC(N2CCCC2)=CC(=[N+]2CCCCCC2)C1	56.9*	3.3	1.5	0.2	15.8	144.7
COc1ccc(CCNCc2ccc(OCc3ccc(Cl)nc3)c(OC)c2)cc1OC	57.0*	5.0	-0.4	-0.3	22.7	93.6
CC1(C)CC(=O)C2=C(C1)Nc1cc(Cl)ccc1S2	-18.7	31.0	-3.8	0.0	1.9	101.8
CC(C)Cc1ccc(C(C)C(=O)Nc2cccnc2)cc1 (centres undefined)	18.4	15.9	4.2	0.5	7.2	117.2
SMILES	T cruzi inh	AI-2 QS mod	V-ATPase pH	HIF act	NRP1-CendR mod	Yeast superoxide
CCC(CC)C(=O)N(C)c1c(C)nc2c(OCc3ccccc3OC)cccn12	/	/	/	/	-13.7	/
O=[N+]([O-])c1ccc(S(=O)(=O)N2CCN(c3ccnc4cc(Cl)ccc34)CC2)cc1	59.5*	10.2	-3.0	-0.7	-4.9	106.6
CCOc1ccc(CCNC(=O)COC(=O)Cn2nc(C)c([N+](=O)[O-])c2C)cc1OCC	-10.2	29.8	-1.6	13.2*	2.4	100.2
CC(C)c1ccc(NS(=O)(=O)c2ccc(Cl)nc2)cc1	12.8	-92.4*	-0.9	/	9.1	119.2
Cc1ccc(CCNC(=O)CN2C(=O)COc3ccc(S(=O)(=O)N4CCCCC4)cc32)cc1	9.2	40.8	-1.7	0.6	-4.6	81.2
O=C(CN(c1ccc(Br)cc1)S(=O)(=O)c1ccc(Cl)c([N+](=O)[O-])c1)NCCc1ccccc1	75.0*	18.0	1.7	-0.7	0.1	102.0
NC(=O)c1sc2nc(-c3cccs3)ccc2c1N	7.9	-3.2	3.2	0.0	-47.4	100.6
COc1ccc(OC)c(S(=O)(=O)N(C)CC(=O)Nc2ccc3c(c2)OCCO3)c1	4.1	25.2	-2.8	0.2	6.2	100.1
CCn1cc(Cl)c(C(=O)N2N=C(c3ccc4ccccc4c3)CC2c2ccccc2O)n1 (centres undefined)	55.9*	12.8	-0.2	0.1	-3.5	92.3
O=C(CSc1nc2ccc(F)cc2c(=O)n1-c1ccccc1)Nc1ccc2c(c1)CCC2	/	/	/	/	-13.1	/
CC(C)C(=O)NC(=S)Nc1ccccn1	-6.8	26.3	3.6	-15.3	-5.1	91.3
CN(Cc1ccccc1)C(=O)C1CCN(S(=O)(=O)c2cccc3nsnc23)CC1	7.3	-4.3	3.1	0.1	-1.0	97.6
Cc1nc(C(=O)Nc2ccc(Cl)cc2Cl)nn1-c1cc(OC(C)C)c(Cl)cc1Cl	32.2	16.8	-0.2	14.8*	-2.2	125.8
Cc1cc(/C=N/N2CCN(C)CC2)c(C)n1-c1ccccc1F	67.1*	-8.3	1.7	-0.2	5.3	88.3
COc1ccc(-n2c(Cc3cccn3C)nnc2SCC(N)=O)cc1	-6.2	-8.6	-1.8	0.1	-4.5	99.8
O=C(CNS(=O)(=O)c1ccccc1)NCC(=O)OCc1ccc(Br)cc1	-2.6	10.5	-0.1	-0.4	10.4	95.0
COc1ccc(-c2cc(C(F)F)n3ncc(C(=O)NCCCN4CCCC4=O)c3n2)cc1	5.6	15.9	7.4	-0.1	8.6	107.3
O=C(NCc1ccco1)Nc1ccc(OC(F)(F)F)cc1	/	13.7	0.4	0.4	-0.4	100.9
CNC(=S)NNC(=O)c1ccccc1Cl	-5.5	14.3	2.6	-0.7	25.2*	92.7
Cc1ccc(OCC(=O)Nc2cc(S(=O)(=O)N3CCCCC3)ccc2N2CCN(C)CC2)c(C)c1	59.9*	-14.9	-1.3	-0.1	5.1	84.7
CCC(=O)NC(c1cccs1)c1cc(Cl)c2cccnc2c1O (centres undefined)	58.7*	30.1	-3.2	31.1*	12.9	98.5
CC1C(=O)C(C)C(c2ccc(Br)cc2)NC1c1ccc(Br)cc1 (centres undefined)	67.5*	11.6	1.9	-20.8	5.1	127.6
NC(=O)C(c1ccc(Cl)cc1)c1ccc(Sc2ccc(Cl)cc2)nn1 (centres undefined)	12.4	-83.5*	-2.9	-0.7	2.9	91.4
CC(C)c1ccccc1NC(=O)c1cnccn1	-7.7	5.1	-2.1	-0.5	58.8*	103.9

Source: PubChem
